Measurements published in ChEMBL document CHEMBL4732181, “Pyrazolo[3,4-d]pyrimidine-based dual EGFR T790M/HER2 inhibitors: Design, synthesis, structure-activity relationship and biological activity as potential antitumor and anticonvulsant agents” (Eur J Med Chem, 2021).

Key:
WI-38 = test: Cytotoxicity against human WI-38 cells assessed as reduction in cell viability after 48 hrs by MTT assay; type: cell-based; settings: WI-38, 48 h
Procedure, shortened: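 Cells from ATCC grown in DMEM with 10% FBS, insulin and 1% penicillin-streptomycin. Plated at 1.2-1.8 × 10,000 cells/well for 24 h, then exposed to compounds in DMSO vehicle for 48 h. MTT 0.5 mg/ml added for 2 h; absorbance read at 570 nm. Experiments run in triplicate.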

Mus musculus [1] = test: Anticonvulsant activity against mouse model of LiCa/pilocarpine-induced status epilepticus assessed as mean power frequency at 20 mg/kg, po for 10 days by EEG method relative to control; type: functional; settings: time 10 day
Procedure, shortened: (§1)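 Male mice (20-30 g), five per group, dosed orally once daily for 10 days. Status epilepticus was then induced with LiCa (3 mEq/kg i.p.), atropine sulfate (1 mg/kg i.p.) 30 min before pilocarpine, and pilocarpine HCl (300 mg/kg i.p.) 2 h after LiCa. Normal controls received oral distilled water. Comparators were untreated SE, phenytoin and lamotrigine. One-way ANOVA with Tukey post-hoc; mean ± SD.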

Mus musculus [2] = test: Anticonvulsant activity against mouse model of LiCa/pilocarpine-induced status epilepticus assessed as spectral edge frequency at 20 mg/kg, po for 10 days by EEG method relative to control; type: functional; settings: time 10 day; procedure, shortened: as §1
Mus musculus [3] = test: Anticonvulsant activity against mouse model of LiCa/pilocarpine-induced status epilepticus assessed as total power at 20 mg/kg, po for 10 days by EEG method relative to control; type: functional; settings: time 10 day; procedure, shortened: as §1
Mus musculus [4] = test: Anticonvulsant activity against mouse model of LiCa/pilocarpine-induced status epilepticus assessed as amplitude at 20 mg/kg, po for 10 days by EEG method relative to control; type: functional; settings: time 10 day; procedure, shortened: as §1
Mus musculus [5] = test: Anticonvulsant activity against mouse model of LiCa/pilocarpine-induced status epilepticus assessed as amplitude density at 20 mg/kg, po for 10 days by EEG method relative to control; type: functional; settings: time 10 day; procedure, shortened: as §1
Mus musculus [6] = test: Anticonvulsant activity against mouse model of LiCa/pilocarpine-induced status epilepticus assessed as power pV2 at 20 mg/kg, po for 10 days by EEG method relative to control; type: functional; settings: time 10 day; procedure, shortened: as §1
Mus musculus [7] = test: Anticonvulsant activity against mouse model of LiCa/pilocarpine-induced status epilepticus assessed as total power density at 20 mg/kg, po for 10 days by EEG method relative to control; type: functional; settings: time 10 day; procedure, shortened: as §1
Mus musculus [8] = test: Anticonvulsant activity against mouse model of LiCa/pilocarpine-induced status epilepticus assessed as delta at 20 mg/kg, po for 10 days by EEG method relative to control; type: functional; settings: time 10 day; procedure, shortened: as §1
Mus musculus [9] = test: Anticonvulsant activity against mouse model of LiCa/pilocarpine-induced status epilepticus assessed as theta at 20 mg/kg, po for 10 days by EEG method relative to control; type: functional; settings: time 10 day; procedure, shortened: as §1
Mus musculus [10] = test: Anticonvulsant activity against mouse model of LiCa/pilocarpine-induced status epilepticus assessed as alpha at 20 mg/kg, po for 10 days by EEG method relative to control; type: functional; settings: time 10 day; procedure, shortened: as §1
Mus musculus [11] = test: Anticonvulsant activity against mouse model of LiCa/pilocarpine-induced status epilepticus assessed as MDA level in brain at 20 mg/kg, po for 10 days by calorimetric method relative to control; type: functional; settings: time 10 day; procedure, shortened: as §1
Mus musculus [12] = test: Anticonvulsant activity against mouse model of LiCa/pilocarpine-induced status epilepticus assessed as GSH level in brain at 20 mg/kg, po for 10 days by calorimetric method relative to control; type: functional; settings: time 10 day; procedure, shortened: as §1
Mus musculus [13] = test: Anticonvulsant activity against mouse model of LiCa/pilocarpine-induced status epilepticus assessed as GABA level in brain at 20 mg/kg, po for 10 days by ELISA relative to control; type: functional; settings: time 10 day; procedure, shortened: as §1
Mus musculus [14] = test: Anticonvulsant activity against mouse model of LiCa/pilocarpine-induced status epilepticus assessed as Glutamate level in brain at 20 mg/kg, po for 10 days by ELISA relative to control; type: functional; settings: time 10 day; procedure, shortened: as §1

SMILES	IC50 (WI-38)	Activity (Mus musculus [1])	Activity (Mus musculus [2])	Activity (Mus musculus [3])	Activity (Mus musculus [4])	Activity (Mus musculus [5])	Activity (Mus musculus [6])	Activity (Mus musculus [7])	Activity (Mus musculus [8])	Activity (Mus musculus [9])	Activity (Mus musculus [10])	Activity (Mus musculus [11])	Activity (Mus musculus [12])	Activity (Mus musculus [13])	Activity (Mus musculus [14])
Cc1ccc(C2=N/C(=C\c3ccccc3)C(=O)NN2C(=O)c2nc3c(c(C)nn3-c3ccccc3)c(=O)[nH]2)cc1	0.0245 µM	-37.93%	-22.26%	15.45%	62.22%	36.17%	143.79%	210.16%	241.85%	32.01%	9.13%	-66.18%	173.91%	59.73%	-72.91%
Cc1nn(-c2ccccc2)c2nc(CC(=O)N3NC(=O)/C(=C\c4ccc(Cl)cc4)N=C3c3ccc(Cl)cc3)[nH]c(=O)c12	0.0129 µM	-25.05%	-13.39%	0.58%	45.78%	69.3%	126.51%	181.99%	239.87%	54.18%	35.86%	-60.61%	146.06%	82.22%	-58.56%
CS(=O)(=O)CCNCc1ccc(-c2ccc3ncnc(Nc4ccc(OCc5cccc(F)c5)c(Cl)c4)c3c2)o1 [LAPATINIB]	0.0452 µM	-50.58%	-34.07%	33.24%	122.67%	142.55%	272.65%	346.9%	425.44%	12.11%	-8.6%	-57.67%	172.32%	83.04%	-81.12%
COc1ccc(/C=C2\N=C(c3ccccc3)N(C(=O)c3nc4c(c(C)nn4-c4ccccc4)c(=O)[nH]3)NC2=O)cc1	0.0977 µM	-48.49%	-25.28%	30.61%	99.56%	88.15%	230.03%	265.27%	368.94%	29.32%	-5.51%	-54.04%	141.33%	68.66%	-76.21%
Cc1nn(-c2ccccc2)c2nc(C(=O)N3NC(=O)/C(=C/c4ccccc4)N=C3c3ccccc3)[nH]c(=O)c12	0.0495 µM	-30.24%	-16.31%	13.12%	67.11%	78.42%	138.76%	229.32%	314.32%	28.9%	12.39%	-72.13%	154.11%	61.71%	-58.33%
Cc1nn(-c2ccccc2)c2nc(C(=O)N3NC(=O)/C(=C/c4ccccc4)N=C3c3ccc(Cl)cc3)[nH]c(=O)c12	0.055 µM	-22.83%	-13.59%	10.2%	54.67%	76.29%	133.56%	200.5%	254.07%	16.08%	27.21%	-55.28%	80.37%	89.37%	-39.91%
O=C1NC(=O)C(c2ccccc2)(c2ccccc2)N1 [PHENYTOIN]	–	-58.54%	-38.74%	51.6%	158.67%	175.08%	332.89%	381.63%	485.9%	19.76%	-14.82%	-56.88%	156.39%	92.87%	-81.35%
Cc1nn(-c2ccccc2)c2nc(CC(=O)N3NC(=O)/C(=C\c4ccc(Cl)cc4)N=C3c3ccccc3)[nH]c(=O)c12	0.111 µM	-44.11%	-28.09%	23.03%	82.67%	63.22%	204.36%	248.78%	327.42%	20.33%	0.12%	-74.39%	170%	80.61%	-76.98%
COc1ccc(/C=C2\N=C(c3ccc(C)cc3)N(C(=O)c3nc4c(c(C)nn4-c4ccccc4)c(=O)[nH]3)NC2=O)cc1	0.0368 µM	-32.59%	-18.75%	18.66%	79.11%	56.84%	198.49%	222.48%	295.04%	32.29%	4.98%	-46.76%	98.02%	79.64%	-67.77%
COc1ccc(/C=C2/N=C(c3ccccc3)N(C(=O)Cc3nc4c(c(C)nn4-c4ccccc4)c(=O)[nH]3)NC2=O)cc1	0.0172 µM	-39.36%	-21.87%	16.62%	66.22%	47.72%	167.62%	215.63%	266.63%	24.43%	2.55%	-66.91%	136.46%	104.31%	-75.98%
